# KCNQ1 inh – human KCNQ1 channel inhibition; B-score at 10 µM; 310,000 compounds, 1.3% hits; CHO-K1 KCNQ1, FluxOR thallium flux fluorescence; stronger effect = higher value; P51787;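 active = compounds whose thallium flux B-score, printed positive for inhibition, exceeds three library SD while starting fluorescence stays within three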;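 also: channel opened by potassium depolarization with thallium stimulus after 20 min compound exposure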
# Cl transport mod – KCC2 (human) Cl- transport modulation | KCC2 cells, thallium flux FluoZin-2 fluorescence | 190,000 compounds, 2.2% hits | AID 1456 | B-score of Tl+ flux slope (higher = more flux/activation; lower = inhibition) at 10 µM | Q9H2X9;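 active = thallium flux slope and its plate-corrected score both differing from the plate sample mean at a set confidence after two filtering rounds, in either direction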;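 also: slope of fluorescence scaled to starting intensity during 10 to 20 s after thallium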
# KCNK9 inh – human KCNK9 channel inhibition. B-score at 10 µM. HEK293 KCNK9, FluxOR thallium flux fluorescence; stronger effect = lower value. Q9NPC2. 310,000 compounds, 1.2% hits;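 active = ratio B-score over 3 SD below the library mean, with starting fluorescence within 5 SD of its mean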;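 also: negative B-score means less thallium flux so channel inhibition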
# hERG rescue – hERG (human) protection from proarrhythmic block. CHO-hERG, FluxOR thallium flux, dofetilide IC70 present. activation (rescue from dofetilide block), less the hit threshold, % at 10 µM. 310,000 compounds, 0.51% hits. AID 1511;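 active = activation above the mean of controls blocked by dofetilide plus 5 SD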;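 also: thallium influx through hERG after potassium depolarization seen as dye fluorescence rise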
# KCNK3 block – human KCNK3 channel inhibition, primary screen; B-score at 10 µM; CHO-KCNK3 thallium flux, FluxOR fluorescence; stronger effect = lower value; 340,000 compounds, 0.84% hits;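 active = B-score under library mean minus 4 SD, starting fluorescence ratio at most library mean plus 5 SD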;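 also: more negative B-score means stronger inhibition of thallium flux through KCNK3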
# KCNQ1 act – potentiates or activates the human KCNQ1 potassium channel | P51787 | B-score at 10 µM | 310,000 compounds, 0.35% hits | CHO-K1 KCNQ1, thallium flux FluxOR fluorescence; stronger effect = higher value;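 active = fluorescence ratio B-score, a plate-corrected score, at least three library SD, with initial intensity B-score within 5 SD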
#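 Assay system: CHO-K1 cells stably expressing KCNQ1; Medium: assay buffer with matched DMSO; Also added: K+/Tl+ depolarizing stimulus; Dosing: single dose; Timing: dye 90 min, compound 20 min, room temperature; Measured by: kinetic FluxOR thallium fluorescence, 10-s 1-Hz baseline, 110-s post-stimulus read; Read-out: peak-minus-minimum fluorescence over initial fluorescence, negative-control normalized, B-scored.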
# KCNQ1 inh valid – reconfirmed blocker of the human KCNQ1 potassium channel; shares compounds with KCNQ1 inh; inhibition, % at 10 µM; 1,600 compounds, 93% hits; KCNQ1 cell line, FluxOR thallium flux fluorescence;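 active = primary screen active, with duplicate mean exceeding buffer control mean plus 3 SD of buffer wells, cut at about 28% in these data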;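 also: 0% = buffer control ratio and 100% = XE991 inhibitor control ratio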
# CHO KCNQ1 ctr – activity in parental CHO cells lacking KCNQ1 | 1,600 compounds, 21% hits | AID 588366 | fluorescence ratio (Tl flux) at 10 µM | parental CHO-K1, FluxOR thallium flux fluorescence ratio; stronger effect = lower value; zero means no signal rise above baseline | shares compounds with KCNQ1 inh;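 active = mean of duplicate thallium-flux fluorescence ratios in parental host cells more than 5 SD below the buffer control mean, cut at about 0.38 in these data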;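 also: ratio is peak minus minimum fluorescence divided by baseline fluorescence; actives read low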
# KCNQ1 ephys val – confirmation of human KCNQ1 potassium channel inhibitors by electrophysiology; shares compounds with KCNQ1 inh; 490 compounds, 20% hits; KCNQ1-CHO cells, automated patch clamp current; calls only at 10 µM;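 active = KCNQ1 current drop exceeding 3 SD of negative control wells, seen in both duplicate runs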;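 also: steady state current during a 2 s step from -80 to +40 mV; negative values mean current inhibition and positive values mean potentiation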
# KCNQ2 inh – KCNQ1 inhibitor that also blocks rat KCNQ2 channel; shares compounds with KCNQ1 inh; KCNQ2 cells, FluxOR thallium flux fluorescence; inhibition, % at 10 µM; 1,600 compounds, 71% hits;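 active = mean percent inhibition of the KCNQ2 thallium signal more than 5 SD above the buffer-only control wells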;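 also: KCNQ2 expressed in CHO cells; 0% = buffer control wells and 100% = XE-991 inhibitor control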
# Target sequence (O88943 whole entry, looked up): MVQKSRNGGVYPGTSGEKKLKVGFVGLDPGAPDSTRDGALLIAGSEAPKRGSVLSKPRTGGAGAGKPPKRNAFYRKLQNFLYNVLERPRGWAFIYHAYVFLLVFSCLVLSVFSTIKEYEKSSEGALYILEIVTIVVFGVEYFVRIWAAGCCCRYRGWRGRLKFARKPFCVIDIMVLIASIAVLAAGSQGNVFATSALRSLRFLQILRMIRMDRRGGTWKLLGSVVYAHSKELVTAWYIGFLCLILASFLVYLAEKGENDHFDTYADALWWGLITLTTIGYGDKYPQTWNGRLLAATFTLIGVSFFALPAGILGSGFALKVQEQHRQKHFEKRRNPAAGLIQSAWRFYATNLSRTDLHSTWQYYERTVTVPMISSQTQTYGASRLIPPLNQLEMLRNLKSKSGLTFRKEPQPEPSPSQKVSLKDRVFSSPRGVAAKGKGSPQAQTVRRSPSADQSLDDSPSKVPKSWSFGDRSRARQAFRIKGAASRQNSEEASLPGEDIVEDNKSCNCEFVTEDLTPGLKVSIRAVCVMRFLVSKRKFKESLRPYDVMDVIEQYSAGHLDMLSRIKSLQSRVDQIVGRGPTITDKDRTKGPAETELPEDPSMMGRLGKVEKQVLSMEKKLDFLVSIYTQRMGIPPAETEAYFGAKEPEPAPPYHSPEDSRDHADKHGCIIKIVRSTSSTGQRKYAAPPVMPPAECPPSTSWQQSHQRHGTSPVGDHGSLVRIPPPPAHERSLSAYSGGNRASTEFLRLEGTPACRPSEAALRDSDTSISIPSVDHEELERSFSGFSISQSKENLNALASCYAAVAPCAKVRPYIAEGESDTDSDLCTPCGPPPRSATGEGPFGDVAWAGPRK
# KCNQ1 KCNE1 spec – KCNQ1 inhibitor that also blocks human KCNQ1/KCNE1 channel; KCNQ1/KCNE1 cells, FluxOR thallium flux fluorescence; shares compounds with KCNQ1 inh; inhibition, % at 10 µM; 1,600 compounds, 77% hits;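 active = mean percent inhibition of duplicate wells above the buffer-only control mean plus 3 SD of those controls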;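 also: 0% = buffer only wells and 100% = XE-991 inhibitor control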
# KCNK9 inh conf – confirmation of human KCNK9 potassium channel inhibitors | 4,900 compounds, 43% hits | shares compounds with KCNK9 inh | inhibition, % at 10 µM | HEK293 KCNK9 cells, FluxOR thallium flux fluorescence;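 active = thallium signal inhibited by more than 5 SD of the compound-free buffer control wells, on both duplicate plates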;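 also: 0% = assay buffer control wells without compound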
# Kir21 sel – selectivity of KCNK9 modulators against mouse Kir2.1 | inhibition, % at 10 µM | shares compounds with KCNK9 inh | 4,900 compounds, 4% hits | Kir2.1 cells, FluxOR thallium flux fluorescence;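 active = thallium signal drop more than 5 SD beyond the mean of the no-compound control wells, seen in both duplicate plates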;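 also: signal is fluorescence rise after thallium addition divided by baseline fluorescence; plate controls were assay buffer only for no effect and full block by chlorpromazine control for full effect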
# KCNK9 uninduced – second check of KCNK9 modulator effects in non-induced HEK293 cells; shares compounds with KCNK9 inh; FluxOR thallium flux; inhibition, % at 10 µM; 4,900 compounds, 40% hits;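 active = thallium signal drop beyond 5 SD of the untreated control mean, on both duplicate plates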;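 also: plate controls were buffer only IC0 wells for no effect and SID17386958 at its maximal inhibitory level for full effect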
# Numbers without * were called inactive; i = inactive; x = no result shown; + = active, no number. Rows were chosen to be rich in hits. Some 4.1% of all compounds tested hit in one or more screens of this group.
SMILES,KCNQ1 inh,Cl transport mod,KCNK9 inh,hERG rescue,KCNK3 block,KCNQ1 act,KCNQ1 inh valid,CHO KCNQ1 ctr,KCNQ2 inh,KCNQ1 KCNE1 spec,KCNK9 inh conf,Kir21 sel,KCNK9 uninduced,others
Cc1ccc(C)c(N2CCN(C(=O)C(Cc3ccccc3)n3cccc3)CC2)c1 (stereo not drawn),14*,0.66,-13*,-13,i,i,116*,0.36*,103%*,166%*,58%*,i,40%*,
Cc1cc2c(cc1C)N(Cc1ccc(Cl)cc1)C1=NCCCN12,7*,x,i,-16,i,i,91*,0.41,105%*,98%*,x,x,x,KCNQ1 ephys val=+
O=C(NCc1ccco1)c1ccc(=O)oc1,i,x,i,-7,i,i,x,x,x,x,x,x,x,
COc1ccc(-c2cc3nc(-c4ccccc4)cc(N4CCCC(O)C4)n3n2)cc1 (stereo not drawn),9*,0.52,i,-22,i,i,104*,0.44,112%*,184%*,i,i,i,KCNQ1 ephys val=i
O=C(Nc1ccc(Cl)c(Cl)c1)N1CCSC1c1ccco1 (stereo not drawn),10*,-1.4,-11*,-10,i,i,111*,0.37*,i,118%*,53%*,i,i,
CN(CC(=O)Nc1ccc(Cl)c(C(F)(F)F)c1)C(=O)c1cc(-c2ccncc2)nc2ccccc12,i,x,i,-14,i,i,x,x,x,x,x,x,x,
CC(C)Oc1ccc(CN=C(N)N=C(N)N)cc1Cl,i,0.74,i,-2,i,i,x,x,x,x,x,x,x,
Cc1ccsc1C(=O)OCC(=O)Nc1nnc(-c2ccccc2)o1,i,x,i,-5,i,i,x,x,x,x,x,x,x,
Cc1cc(Cl)ccc1OC(C)C(=O)Nc1ccccc1N1CCOCC1 (stereo not drawn),6*,-0.74,-9.3*,-5,i,i,88*,0.32*,101%*,140%*,38%*,44%*,46%*,
Cc1cc(C(=O)OC(C)C(=O)N2CCc3ccccc32)ccc1[N+](=O)[O-] (stereo not drawn),i,x,i,-11,i,i,x,x,x,x,i,i,i,
O=C(Nc1ccc(Cl)c(Cl)c1)Nc1ccccc1NS(=O)(=O)c1cccs1,18*,-2,-13*,-29,i,i,114*,0.43,77%*,43%*,44%*,i,i,KCNQ1 ephys val=i
N#Cc1c(NC(=O)Cn2c(=O)oc3ccccc32)oc(-c2ccccc2)c1-c1ccccc1,12*,-1.3,-8.2*,-6,i,i,64*,0.45,i,i,i,i,i,
O=C1/C(=C/c2cccc(F)c2)SC(=S)N1NS(=O)(=O)c1ccccc1,i,x,i,-2,i,i,x,x,x,x,i,i,i,

# Screens (PubChem BioAssay)
